This is an account of results in the M2OR odorant receptor database.

One experiment concerns the target UniProt Q9WVD9. The conditions noted are these: stereoisomer not certain. In short, it runs like this: (§1)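 Each receptor–molecule pair is labelled responsive or non-responsive (inactive) according to whether the original authors judged the measured signal statistically different from baseline. The data were taken from the main text and supplementary material of published papers and checked for typos and inconsistencies. Assay methods differed by source, with transient luciferase assays in mammalian cell lines being common.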

The target in the next experiment is T1, UniProt Q9WVN5.
T1 sequence (whole entry): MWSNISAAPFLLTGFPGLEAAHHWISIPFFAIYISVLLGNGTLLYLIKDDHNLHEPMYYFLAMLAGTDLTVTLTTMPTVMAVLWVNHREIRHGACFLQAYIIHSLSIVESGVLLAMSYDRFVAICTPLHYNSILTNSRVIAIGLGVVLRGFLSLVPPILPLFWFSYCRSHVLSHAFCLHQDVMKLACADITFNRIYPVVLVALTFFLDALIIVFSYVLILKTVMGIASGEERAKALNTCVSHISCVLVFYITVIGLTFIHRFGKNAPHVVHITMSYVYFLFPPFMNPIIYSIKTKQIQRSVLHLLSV
Particulars: stereoisomer not certain. In short, it runs like this: as §1

The structures appear in SMILES notation.
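Note: active if original authors judged signal statistically different from baseline.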

Sequence of UniProt Q9WVD9 (Q9WVD9 as listed by the source): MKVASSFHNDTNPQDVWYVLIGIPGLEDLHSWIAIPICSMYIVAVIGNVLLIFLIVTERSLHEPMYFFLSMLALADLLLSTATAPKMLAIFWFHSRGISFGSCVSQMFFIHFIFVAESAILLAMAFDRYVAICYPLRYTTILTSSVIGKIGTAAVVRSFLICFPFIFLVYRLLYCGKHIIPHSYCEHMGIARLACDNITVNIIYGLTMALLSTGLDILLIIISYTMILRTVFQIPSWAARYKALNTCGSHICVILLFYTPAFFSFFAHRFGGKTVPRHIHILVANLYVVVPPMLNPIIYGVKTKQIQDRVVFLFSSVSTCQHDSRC

For `O=C1Cc2ccccc2O1`, in the experiment with UniProt Q9WVD9, the “odorant receptor agonist call” value is “inactive”. For the same compound, the “odorant receptor agonist call” value with UniProt Q9WVN5 is “active”.
In the same order, the values of `COc1cc(C(=O)O)ccc1O` are “inactive” and “inactive”.
In the same order, the values of `C=CCOC(=O)CCCCCC` are “inactive” and “inactive”.
`CCCCCO`: the “odorant receptor agonist call” value with UniProt Q9WVD9 and with UniProt Q9WVN5 was “inactive” throughout.
Take `CCC(=O)O`: the “odorant receptor agonist call” value with UniProt Q9WVD9 and in the experiment with UniProt Q9WVN5 was “inactive” throughout.
Take `CCCC(=O)C(C)=O`: the “odorant receptor agonist call” value with UniProt Q9WVD9 and in the experiment with UniProt Q9WVN5 was “inactive” throughout.
As to `CCCCCOC(=O)CCCCC`, the “odorant receptor agonist call” value in the experiment with UniProt Q9WVD9 and with UniProt Q9WVN5 was “inactive” each time.
Consider `CC(C)=CCCC(C)CCO` (centres undefined), for which the “odorant receptor agonist call” value with UniProt Q9WVD9 and in the experiment with UniProt Q9WVN5 was “inactive” throughout.
Regarding `CCCCCCCCCO`, the “odorant receptor agonist call” value in the experiment with UniProt Q9WVD9 and with UniProt Q9WVN5 was “inactive” each time.
On to `CCOC(=O)C(C)C`, for which the “odorant receptor agonist call” value in the experiment with UniProt Q9WVD9 and with UniProt Q9WVN5 was “inactive” each time.
As for `CC(C)=CCCC(C)=CCO`, the “odorant receptor agonist call” value in the experiment with UniProt Q9WVD9 and in the experiment with UniProt Q9WVN5 was “inactive” in each case.
For `CCCCCCCO`, the “odorant receptor agonist call” value in the experiment with UniProt Q9WVD9 and with UniProt Q9WVN5 was “inactive” throughout.
Regarding `CCCCC(=O)O`, the “odorant receptor agonist call” value with UniProt Q9WVD9 is “inactive”. Moreover, in the experiment with UniProt Q9WVN5, the “odorant receptor agonist call” value is “active”.
The matching figures for `CC(=O)Oc1ccccc1`: “inactive” and “inactive”.
For the compound `CCCCCCCCCCO`, the “odorant receptor agonist call” value in the experiment with UniProt Q9WVD9 and with UniProt Q9WVN5 was “inactive” in each case.
For the compound `CCCCCCOC(C)=O`, the “odorant receptor agonist call” value with UniProt Q9WVD9 and in the experiment with UniProt Q9WVN5 was “inactive” throughout.
As to `CCCCCCCCCC(=O)[O-].[H+]`, the “odorant receptor agonist call” value with UniProt Q9WVD9 and with UniProt Q9WVN5 was “inactive” in each case.
For the compound `CCC(C(=O)O)c1ccccc1` (centres undefined), the “odorant receptor agonist call” value in the experiment with UniProt Q9WVD9 and with UniProt Q9WVN5 was “inactive” throughout.
With `CCCCCC1=C(C)CCC1=O`, the “odorant receptor agonist call” value with UniProt Q9WVD9 and in the experiment with UniProt Q9WVN5 was “inactive” each time.
On to `c1ccccc1`, for which the “odorant receptor agonist call” value with UniProt Q9WVD9 and in the experiment with UniProt Q9WVN5 was “inactive” in each case.
Take `CCCC(C)=O`: the “odorant receptor agonist call” value in the experiment with UniProt Q9WVD9 and in the experiment with UniProt Q9WVN5 was “inactive” throughout.
Take `CCCCCC(=O)CC`: the “odorant receptor agonist call” value with UniProt Q9WVD9 and with UniProt Q9WVN5 was “inactive” each time.
